Each structure is given as a SMILES string. In brackets after ≈: the same amount, converted by molar mass.

Holding throughout (type): functional
Experiment [1] relates to Streptococcus pneumoniae. Nature of the experiment: Antibacterial activity against ermB-constitutive resistant Streptococcus pneumoniae after 20 hrs by agar dilution method. The gist of the method: (§1)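 Agar dilution MIC. Streptococcal strains were pre-cultured on blood agar plates. A 5 µl portion of a cell suspension of about 10^6 CFU/ml was inoculated onto Sensitivity disk agar supplemented with 5% horse blood. Plates were incubated at 37 °C for 20 h, then MIC was read.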
(In agar dilution, organisms are placed on agar that contains the substance at set levels.)

Experiment [2] has as its system Staphylococcus aureus. Nature of the experiment: Antibacterial activity against susceptible Staphylococcus aureus after 20 hrs by agar dilution method. The gist of the method: (§2)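 Agar dilution MIC. The inoculum came from a seed culture in Sensitivity test broth. A 5 µl portion of a cell suspension of about 10^6 CFU/ml was inoculated onto Sensitivity disk agar supplemented with 5% horse blood. Plates were incubated at 37 °C for 20 h, then MIC was read.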

For experiment [3], the system named is Streptococcus pyogenes. Nature of the experiment: Antibacterial activity against standard Streptococcus pyogenes after 20 hrs by agar dilution method. The essentials:
(§3)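 MIC by agar dilution. Strains grown on blood agar plates for seed culture. About 5 µl of a suspension of roughly 10^6 CFU/ml spotted onto Sensitivity disk agar with 5% horse blood. Plates incubated at 37 °C for 20 h, then MIC read.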

Experiment [4] concerns Streptococcus pneumoniae. Nature of the experiment: Antibacterial activity against mefE efflux-resistant Streptococcus pneumoniae after 20 hrs by agar dilution method. The gist of the method: as §1
The test system of experiment [5] is Streptococcus pyogenes. Nature of the experiment: Antibacterial activity against mefE efflux-resistant Streptococcus pyogenes after 20 hrs by agar dilution method. The essentials:
as §1

In experiment [6] the test system is Streptococcus pyogenes. Kind of experiment: Antibacterial activity against ermB-constitutive resistant Streptococcus pyogenes after 20 hrs by agar dilution method. The essentials: as §1
The test system of experiment [7] is Haemophilus influenzae. Kind of experiment: Antibacterial activity against standard Haemophilus influenzae after 20 hrs by agar dilution method. The gist of the method: as §3
The next experiment concerns Moraxella catarrhalis. Kind of experiment: Antibacterial activity against standard Moraxella catarrhalis after 20 hrs by agar dilution method. The gist of the method: as §3
Experiment [8] relates to Streptococcus pneumoniae. Kind of experiment: Antibacterial activity against susceptible Streptococcus pneumoniae after 20 hrs by agar dilution method. The essentials:
as §3

Experiment [9] concerns Staphylococcus aureus. Nature of the experiment: Antibacterial activity against ermC-inducible resistant Staphylococcus aureus after 20 hrs by agar dilution method. The gist of the method: as §2
Experiment [10] has as its system Streptococcus pneumoniae. Kind of experiment: Antibacterial activity against ermB-inducible resistant Streptococcus pneumoniae after 20 hrs by agar dilution method. The gist of the method:
as §1

Experiment [11] relates to Staphylococcus aureus. Kind of experiment: Antibacterial activity against ermB-inducible resistant Staphylococcus aureus after 20 hrs by agar dilution method. The essentials:
as §2

The test system of experiment [12] is Staphylococcus aureus. Kind of experiment: Antibacterial activity against ermA-constitutive resistant Staphylococcus aureus after 20 hrs by agar dilution method. The gist of the method: as §2
The test system of experiment [13] is Haemophilus influenzae. Nature of the experiment: Antibacterial activity against susceptible Haemophilus influenzae after 20 hrs by agar dilution method. The gist of the method: as §3
The subject of experiment [14] is Staphylococcus aureus. Kind of experiment: Antibacterial activity against standard Staphylococcus aureus after 20 hrs by agar dilution method. The essentials: as §2

For `CCC(=O)O[C@@H]1CC(=O)O[C@H](C)C[C@H](O)[C@H](N(C)CCCc2cccc3ccccc23)/C=C/[C@H](OC(C)=O)[C@H](C)C[C@H](CC=O)[C@H](O[C@@H]2O[C@H](C)[C@@H](O[C@H]3C[C@@](C)(O)[C@@H](OC(=O)CC)[C@H](C)O3)[C@H](N(C)C)[C@H]2O)[C@H]1OC`, the MIC was 50 µg/mL (≈ 46.7 µM) in the experiment with Streptococcus pneumoniae [1]; 0.39 µg/mL (≈ 0.364 µM) with Staphylococcus aureus [2]; 0.1 µg/mL (≈ 0.0933 µM) in the experiment with Streptococcus pyogenes [3]; 0.1 µg/mL (≈ 0.0933 µM) against Streptococcus pneumoniae [4]; 0.2 µg/mL (≈ 0.187 µM) in the experiment with Streptococcus pyogenes [5]; 50 µg/mL (≈ 46.7 µM) against Streptococcus pyogenes [6]. Besides, the MIC in the experiment on Haemophilus influenzae [7] was determined as 6.25 µg/mL (≈ 5.83 µM); against Moraxella catarrhalis, 0.78 µg/mL (≈ 0.728 µM); against Streptococcus pneumoniae [8] it was 0.1 µg/mL (≈ 0.0933 µM); against Staphylococcus aureus [9], 0.78 µg/mL (≈ 0.728 µM); in the experiment with Streptococcus pneumoniae [10], 6.25 µg/mL (≈ 5.83 µM); against Staphylococcus aureus [11] it was 3.13 µg/mL (≈ 2.92 µM). For the same compound, the MIC with Staphylococcus aureus [12] was more than 100 µg/mL; against Haemophilus influenzae [13], 25 µg/mL (≈ 23.3 µM); in the experiment with Staphylococcus aureus [14] it was 0.39 µg/mL (≈ 0.364 µM).
As for `CCC(=O)O[C@@H]1CC(=O)O[C@H](C)C[C@H](O)[C@H](N(C)CCCc2ccnc3ccccc23)/C=C/[C@H](OC(C)=O)[C@H](C)C[C@H](CC=O)[C@H](O[C@@H]2O[C@H](C)[C@@H](O)[C@H](N(C)C)[C@H]2O)[C@H]1OC`, the MIC against Streptococcus pneumoniae [1] is more than 50 µg/mL; in the experiment on Staphylococcus aureus [2], 0.39 µg/mL (≈ 0.447 µM); against Streptococcus pyogenes [3] it was 0.1 µg/mL (≈ 0.115 µM); against Streptococcus pneumoniae [4] it was 0.1 µg/mL (≈ 0.115 µM); in the experiment on Streptococcus pyogenes [5] it was 1.56 µg/mL (≈ 1.79 µM); in the experiment on Streptococcus pyogenes [6], more than 50 µg/mL. Also, the MIC came to 0.39 µg/mL (≈ 0.447 µM) with Haemophilus influenzae [7]; 0.05 µg/mL (≈ 0.0573 µM) against Moraxella catarrhalis; 0.025 µg/mL (≈ 0.0287 µM) in the experiment on Streptococcus pneumoniae [8]; 0.39 µg/mL (≈ 0.447 µM) against Staphylococcus aureus [9]; 12.5 µg/mL (≈ 14.3 µM) against Streptococcus pneumoniae [10]; 0.39 µg/mL (≈ 0.447 µM) against Staphylococcus aureus [11]. Moreover, the results for the MIC in the experiment with Staphylococcus aureus [12], in the experiment with Haemophilus influenzae [13] and with Staphylococcus aureus [14] were more than 50 µg/mL, 1.56 µg/mL (≈ 1.79 µM) and 0.2 µg/mL (≈ 0.229 µM), respectively.
With `CCC(=O)O[C@@H]1CC(=O)O[C@H](C)C[C@H](O)[C@H](N(C)CCCc2ccccc2)/C=C/[C@H](OC(C)=O)[C@H](C)C[C@H](CC=O)[C@H](O[C@@H]2O[C@H](C)[C@@H](O[C@H]3C[C@@](C)(OC(C)=O)[C@@H](OC(=O)CC)[C@H](C)O3)[C@H](N(C)C)[C@H]2O)[C@H]1OC`, the MIC against Streptococcus pneumoniae [1] is more than 100 µg/mL; against Staphylococcus aureus [2], 0.39 µg/mL (≈ 0.367 µM); with Streptococcus pyogenes [3], 0.05 µg/mL (≈ 0.047 µM); in the experiment on Streptococcus pneumoniae [4] it was 0.1 µg/mL (≈ 0.094 µM); against Streptococcus pyogenes [5] it was 0.1 µg/mL (≈ 0.094 µM); against Streptococcus pyogenes [6], 50 µg/mL (≈ 47 µM). For the same compound, the MIC in the experiment on Haemophilus influenzae [7] was found to be 3.13 µg/mL (≈ 2.94 µM); in the experiment on Moraxella catarrhalis, 0.39 µg/mL (≈ 0.367 µM); in the experiment with Streptococcus pneumoniae [8] it was 0.05 µg/mL (≈ 0.047 µM); with Staphylococcus aureus [9] it was 0.39 µg/mL (≈ 0.367 µM); against Streptococcus pneumoniae [10] it was 1.56 µg/mL (≈ 1.47 µM); with Staphylococcus aureus [11], 0.2 µg/mL (≈ 0.188 µM). For the same compound, the MIC is more than 100 µg/mL against Staphylococcus aureus [12], 25 µg/mL (≈ 23.5 µM) against Haemophilus influenzae [13] and 0.39 µg/mL (≈ 0.367 µM) in the experiment with Staphylococcus aureus [14].
Take `CCC(=O)O[C@@H]1CC(=O)O[C@H](C)C[C@H](O)[C@H](N(C)CCCn2cnc(-c3cccnc3)c2)/C=C/[C@H](OC(C)=O)[C@H](C)C[C@H](CC=O)[C@H](O[C@@H]2O[C@H](C)[C@@H](O[C@H]3C[C@@](C)(O)[C@@H](OC(=O)CC)[C@H](C)O3)[C@H](N(C)C)[C@H]2O)[C@H]1OC`: the MIC with Streptococcus pneumoniae [1] was more than 100 µg/mL; in the experiment with Staphylococcus aureus [2], 0.2 µg/mL (≈ 0.184 µM); in the experiment on Streptococcus pyogenes [3], 0.1 µg/mL (≈ 0.0919 µM); with Streptococcus pneumoniae [4] it was 0.1 µg/mL (≈ 0.0919 µM); in the experiment with Streptococcus pyogenes [5], 0.2 µg/mL (≈ 0.184 µM); with Streptococcus pyogenes [6] it was more than 100 µg/mL. The MIC in the experiment with Haemophilus influenzae [7] stood at 1.56 µg/mL (≈ 1.43 µM); with Moraxella catarrhalis, 1.56 µg/mL (≈ 1.43 µM); against Streptococcus pneumoniae [8], 0.06 µg/mL (≈ 0.0551 µM); in the experiment with Staphylococcus aureus [9], 0.39 µg/mL (≈ 0.358 µM); in the experiment with Streptococcus pneumoniae [10], 100 µg/mL (≈ 91.9 µM); in the experiment on Staphylococcus aureus [11] it was 0.39 µg/mL (≈ 0.358 µM). In addition, the MIC against Staphylococcus aureus [12] was more than 100 µg/mL; with Haemophilus influenzae [13], 25 µg/mL (≈ 23 µM); in the experiment with Staphylococcus aureus [14], 0.39 µg/mL (≈ 0.358 µM).
As to `CCC(=O)O[C@@H]1CC(=O)O[C@H](C)C[C@H](O)[C@H](N(C)CCCCCCCc2ccccc2)/C=C/[C@H](OC(C)=O)[C@H](C)C[C@H](CC=O)[C@H](O[C@@H]2O[C@H](C)[C@@H](O[C@H]3C[C@@](C)(O)[C@@H](OC(=O)CC)[C@H](C)O3)[C@H](N(C)C)[C@H]2O)[C@H]1OC`, the MIC stood at 25 µg/mL (≈ 23.2 µM) in the experiment with Streptococcus pneumoniae [1]; 0.78 µg/mL (≈ 0.724 µM) with Staphylococcus aureus [2]; 0.39 µg/mL (≈ 0.362 µM) with Streptococcus pyogenes [3]; 0.39 µg/mL (≈ 0.362 µM) against Streptococcus pneumoniae [4]; 0.78 µg/mL (≈ 0.724 µM) with Streptococcus pyogenes [5]; 25 µg/mL (≈ 23.2 µM) in the experiment with Streptococcus pyogenes [6]. Moreover, the MIC with Haemophilus influenzae [7] came to 12.5 µg/mL (≈ 11.6 µM); in the experiment on Moraxella catarrhalis, 3.13 µg/mL (≈ 2.91 µM); in the experiment with Streptococcus pneumoniae [8], 0.39 µg/mL (≈ 0.362 µM); against Staphylococcus aureus [9], 1.56 µg/mL (≈ 1.45 µM); against Streptococcus pneumoniae [10], 12.5 µg/mL (≈ 11.6 µM); against Staphylococcus aureus [11], 0.78 µg/mL (≈ 0.724 µM). The MIC in the experiment on Staphylococcus aureus [12] was determined as 100 µg/mL (≈ 92.8 µM); with Haemophilus influenzae [13], 25 µg/mL (≈ 23.2 µM); in the experiment with Staphylococcus aureus [14] it was 1.56 µg/mL (≈ 1.45 µM).

The values are drawn from ChEMBL document CHEMBL1157144, “Novel 16-membered macrolides modified at C-12 and C-13 positions of midecamycin A1 and miokamycin. Part 1: Synthesis and evaluation of 12,13-carbamate and 12-arylalkylamino-13-hydroxy analogues” (2008).
